In paper PMC5367579 (International Journal of Nanomedicine, 2017):
Ends that are not written are not given here.

Experiments:
[1] = tested on: INS-1 cells; assay: Glucose uptake of INS-1 cells; assay type: cell-based; conditions: 10 nM SCD/peptides or 210 nM SeNPs/SC, KRBH buffer with 16.7 mM glucose, 20 min
[2] = tested on: db/db mice; assay: Chronic 12-week daily administration in db/db mice; assay type: in vivo; conditions: daily i.p. 12 weeks, 20 nmol/kg (SC 42.1 μg/kg), mean ± SEM, n=8
[3] = tested on: INS-1 cells; assay: Insulin receptor beta subunit expression in INS-1 cells; assay type: cell-based; conditions: 10 nM SCD/peptides or 210 nM SeNPs/SC, 48 h, Western blot IR-β
[4] = tested on: db/db mice; assay: Acute blood glucose lowering after single intraperitoneal dose in db/db mice; assay type: in vivo; conditions: 20 nmol/kg single intraperitoneal dose
Procedure, shortened: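 Male 10-week-old db/db mice (type 2 diabetic), six groups of eight, with blood glucose measured before treatment. A single intraperitoneal dose of 20 nmol/kg (dosed by peptide content) was given, diluted in sterile normal saline. Blood glucose was read at 0.5 h, then hourly from 1 to 15 h. Controls were saline (same volume), reference peptides at 20 nmol/kg, and peptide-free nanoparticle carrier at 42.1 μg/kg.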

[5] = cited from earlier work

Row | Substance | glucose uptake [1] | CHOL [2] | Free fatty acid [2] | HDL-C [2] | LDL-C [2] | TG [2] | Water consumption [2] | Whole white fat [2] | insulin receptor expression level vs PBS group [3] | hypoglycemic effect [4] | half-life ([5]; in vivo) | half-life of wild PACAP ([5]; abstract, comparator for SCD half-life, ref not given)
1 | HSDAVFTDNYTRLRKQVAAKKYLQSIKNKRY-NH2 (C-terminus assumed) [BAY55-9837] | 1.44 mM | 2.55 ± 0.25 mmol/L | 1.30±0.19 mEq/L | 1.46 ± 0.20 mmol/L | 0.63 ± 0.12 mmol/L | 1.93 ± 0.14 mmol/L | 27.2 ± 1.90 g/day | 15.3 ± 1.28 g | 1.25 fold | momentary hypoglycemic effect within 30 min | ~ 5 min | –
2 | pituitary adenylate cyclase activating peptide [PACAP] | – | – | – | – | – | – | – | – | – | – | – | ~ 5 min
